# How the values were obtained:
# Plasmodium falciparum K1 = test: WHO-TDR: Malaria; assay type: functional, organism-based, Homo sapiens; conditions: Erythrocyte
# Outline: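 Whole-organism screen of a 10,000-compound diverse library from Life Chemicals, filtered for drug-likeness and reactive groups, against intra-erythrocytic Plasmodium falciparum K1 strain in human red blood cells. The assay followed previously published standard procedures, with a reference drug as positive control. Antiplasmodial potency is reported as IC50.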
# Leishmania infantum = test: WHO-TDR: Leishmaniasis; assay type: functional, organism-based, Mus musculus; conditions: Macrophage
# Outline: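 Whole-organism screen of a 10,000-compound diverse library from Life Chemicals, filtered for drug-likeness and reactive groups, against intracellular amastigotes of Leishmania infantum MHOM/MA(BE)/67 in murine peritoneal macrophage host cells. The assay followed previously published standard procedures, with a reference drug as positive control. Antiparasitic potency is reported as IC50.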
# Trypanosoma cruzi = test: WHO-TDR: Chagas disease; assay type: functional, organism-based, Homo sapiens; conditions: MRC5
# Outline: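 A diverse library of 10,000 compounds from Life Chemicals, filtered for drug-likeness and reactive groups, was screened against intracellular amastigotes of Trypanosoma cruzi Tulahuen CL2 beta-galactosidase strain. The parasites were grown in MRC-5SV2 human lung fibroblast host cells, and a reference drug served as positive control under previously published standard procedures. Antiparasitic potency is given as IC50.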
# Onchocerca ochengi = test: WHO-TDR: Onchocerciasis; assay type: functional; parameters: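 at 12.5 µM on microfilariae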
# Outline: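 Onchocerca ochengi or Onchocerca lienalis, animal pathogens used as surrogates for the human parasite, were screened as whole microfilariae against a 10,000-compound diverse library from Life Chemicals. The reported measures of activity are percent inhibition and IC50.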
# [1] = WHO-TDR: Cytotoxicity; assay type: toxicity, cell-based; conditions: human, MRC5 cells
# Brugia malayi = test: WHO-TDR: Lymphatic Filariasis; assay type: functional; parameters: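 tested at 10 µM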
# Outline: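 Percent inhibition and IC50 describe activity against Brugia malayi microfilariae in a whole-organism screen. The screen used previously published standard procedures with reference drugs as positive controls. Compounds came from a diverse Life Chemicals library of 10,000, filtered for drug-likeness and reactive groups.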
# [2] = system: Trypanosoma brucei brucei; test: WHO-TDR: Human African Trypanosomiasis (HAT); assay type: functional, organism-based; conditions: Squib-427
# Outline: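 Whole-organism screen of a 10,000-compound diverse library from Life Chemicals, filtered for drug-likeness and reactive groups, against bloodstream forms of Trypanosoma brucei Squib 427 strain. The assay followed previously published standard procedures, with reference drugs as positive controls. Antiparasitic potency is reported as IC50.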
SMILES,IC50 (Plasmodium falciparum K1) [µg/mL],IC50 (Leishmania infantum) [µg/mL],IC50 [2] [µg/mL],IC50 (Trypanosoma cruzi) [µg/mL],% Inhibition (Onchocerca ochengi) [%],IC50 [1] [µg/mL],% Inhibition (Brugia malayi) [%]
CCOC(=O)N1CCN(C(=O)Nc2nc(CC(=O)Nc3nc4ccccc4s3)cs2)CC1,> 14.2,> 14.2,> 14.2,> 14.2,100,> 14.2,20
CN(C)c1ccc(NC(=O)Cc2csc(SCc3ccncc3)n2)cc1,> 11.5,3.65,> 11.5,3.47,100,> 11.5,0
FC(F)(F)c1ccc(Nc2ncnc3[nH]ncc23)cc1,> 8.38,> 8.38,3.19,2.72,100,> 8.38,0
FC(F)Sc1ccc(Nc2ncnc3[nH]ncc23)cc1,> 8.8,> 8.8,> 8.8,> 8.8,100,> 8.8,0
CC(C)c1ccc(Nc2ncnc3[nH]ncc23)cc1,> 7.6,5.18,> 7.6,4.44,100,> 7.6,0
c1ccc2c(CCNc3ncnc4[nH]ncc34)c[nH]c2c1,> 8.35,> 8.35,> 8.35,2.44,100,> 8.35,0
CCSc1nnc(NC(=O)c2cc(=O)c(OCc3ccc(F)cc3)cn2C)s1,> 12.6,> 12.6,> 12.6,> 12.6,100,> 12.6,0
Cc1cc(=O)[nH]c(-n2nc(C)c(CCC(=O)Nc3ccc(F)c(C(F)(F)F)c3)c2C)n1,> 13.1,> 13.1,5,4.25,100,> 13.1,20
O=C(Cc1csc(Nc2ccccc2)n1)NCCc1c[nH]c2ccccc12,> 11.3,> 11.3,> 11.3,> 11.3,100,> 11.3,20
COc1ccccc1CCNC(=O)CCc1csc(NC(=O)c2cccs2)n1,> 12.5,5.26,4.19,3.8,100,5.79,0
CSc1ccccc1NC(=O)CCc1csc(NC(=O)c2cccs2)n1,> 12.1,12.1,4.15,5.38,100,> 12.1,0
O=C(CCc1csc(NC(=O)c2cccs2)n1)Nc1nc2ccccc2s1,> 12.4,4.03,> 12.4,> 12.4,100,> 12.4,0
O=C(CCc1csc(NC(=O)c2ccco2)n1)NCc1c(F)cccc1F,> 11.7,> 11.7,> 11.7,> 11.7,100,> 11.7,0
CCOC(=O)N1CCC(NC(=O)CCc2csc(NC(=O)c3ccccc3)n2)CC1,10.6,> 12.9,> 12.9,> 12.9,100,4.08,0
COc1ccc(S(=O)(=O)Nc2cc(C)nn2C2CCS(=O)(=O)C2)cc1C (stereo not given),> 12,> 12,> 12,> 12,100,> 12,0
Cc1cc(NS(=O)(=O)c2c(C)noc2C)n(C2CCS(=O)(=O)C2)n1 (stereo not given),> 11.2,> 11.2,> 11.2,> 11.2,100,> 11.2,0
Cc1cc(-c2nnc(SCC(=O)Nc3cccc(C(F)(F)F)c3)o2)c(C)o1,> 11.9,> 11.9,4.69,> 11.9,100,> 11.9,0
O=C(NCCNc1ccc(Nc2cccnc2)nn1)c1cccc(C(F)(F)F)c1,9.79,> 12.1,> 12.1,> 12.1,100,> 12.1,0
CCOCC(=O)Nc1ccc(-c2nnc(N(C)c3ccc(OC)cc3)s2)cc1,> 12,> 12,> 12,> 12,100,> 12,0
COc1ccc(-c2cn3c(C(=O)Nc4cc(C)on4)csc3n2)cc1,> 10.6,> 10.6,> 10.6,> 10.6,100,> 10.6,0
COc1ccc(-c2cn3c(C(=O)Nc4ccc(F)cc4F)csc3n2)cc1,> 11.6,> 11.6,> 11.6,> 11.6,100,> 11.6,0
COc1ccc(-c2cn3c(C(=O)Nc4cc(C)ccc4C)csc3n2)cc1,> 11.3,5.86,3.11,> 11.3,100,> 11.3,0
COc1ccccc1CC(=O)c1ccc(O)c(CN2CCCC(C)C2)c1O (stereo not given),0.343,> 11.1,3.63,> 11.1,0,> 11.1,0

# Now from value to compound, other results behind:
IC50 (Plasmodium falciparum K1) [µg/mL],IC50 (Leishmania infantum) [µg/mL],IC50 [2] [µg/mL],SMILES,IC50 (Trypanosoma cruzi) [µg/mL],% Inhibition (Onchocerca ochengi) [%],IC50 [1] [µg/mL],% Inhibition (Brugia malayi) [%]
> 12.3,> 12.3,> 12.3,O=C(Cc1csc(SCc2ccncc2)n1)N1CCN(c2ccccc2)CC1,4.2,100,> 12.3,0
> 7.54,> 7.54,> 7.54,c1ccc2c(c1)CCN(c1ncnc3[nH]ncc13)C2,> 7.54,100,> 7.54,0
> 13.6,> 13.6,> 13.6,CCOC(=O)N1CCN(C(=O)Nc2nc(CC(=O)Nc3ccc(F)c(F)c3)cs2)CC1,> 13.6,100,> 13.6,20
13.3,> 13.3,0.382,COc1ccc(-c2cn3c(CCC(=O)NCCc4c[nH]c5ccccc45)csc3n2)cc1,2.66,100,> 13.3,20
> 12.7,> 12.7,4.22,COc1ccc(-c2cn3c(CCC(=O)Nc4ccccc4SC)csc3n2)cc1,5.77,100,> 12.7,20
> 10.7,> 10.7,> 10.7,Cc1cc(=O)[nH]c(-n2nc(C)c(CCC(=O)Nc3cc(C)on3)c2C)n1,> 10.7,100,> 10.7,20
> 11.3,> 11.3,> 11.3,O=C(CCc1csc(NC(=O)c2ccco2)n1)Nc1ccc(Cl)cc1,3.67,100,> 11.3,0
> 12.4,0.843,> 12.4,Cc1cccc2sc(NC(=O)CCc3csc(NC(=O)c4ccco4)n3)nc12,> 12.4,100,> 12.4,0
4.41,4.21,4.11,COc1ccc(-c2cn3c(C(=O)Nc4ccc(OC(F)(F)F)cc4)csc3n2)cc1,3.69,100,1.79,0
> 13.5,6.97,> 13.5,COc1cccc(-c2cn3c(C(=O)N4CCN(c5ccccc5OC)CC4)csc3n2)c1,6.97,100,2.13,0
> 11,> 11,> 11,COc1ccc(-c2cn3c(C(=O)Nc4ccccc4F)csc3n2)cc1,> 11,100,> 11,0
4.97,0.517,0.412,Cc1cc(=O)[nH]c(-n2nc(-c3cccs3)cc2NC(=O)C2(c3ccc(Cl)cc3)CCCC2)n1,0.466,75,0.682,0

# Reference: ChEMBL document CHEMBL2093137, “WHO-TDR NTD Screening”
